Compound activity from PubChem.
Calb FLC: C. albicans growth inhibition with fluconazole, primary screen, CaCi-2 strain, Alamar Blue fluorescence; C. albicans CaCi-2 (fluconazole-resistant clinical isolate) + fluconazole, 48 h; growth inhibition, % (concentration not given with the values); 0.57% of 300,000 active;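 active means growth inhibition above about 58% in most replicates, limit read from the data, passing the limit was not always enough; inconclusive means exactly half the replicates above a set limit; inactive means most replicates below a set limit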;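 further: all wells also contain fluconazole at 8 µg/ml as a sub-toxic cotreatment; 0% = median of DMSO wells and 100% = median of geldanamycin control wells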
CSC inhib: cancer stem cell viability inhibitors, primary screen, luminescence. cancer stem cell-like cells viability. inhibition, % at 7.5 µM. 1.1% of 300,000 active; in the data active means inhibition above about 75%; inconclusive means no clear call, values can overlap the other calls; tested in HMLE shEcad cells
T cruzi repl: inhibitors of intracellular T. cruzi growth, primary screen, luminescence, NIH3T3 host cells. T. cruzi beta-gal in NIH3T3, 90 h. 1.4% of 300,000 active. AID 1885, 2009. inhibition, % (test concentration not listed);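 active means mean inhibition across valid replicates above about 55%, limit read from the data; inconclusive means mean below that limit but half or more replicates reach it; inactive means mean below it, under half of replicates reach it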;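 further: signal also drops with host cell toxicity which is not excluded here; 0% = plate median of DMSO wells and 100% = zero luminescence signal; higher percent means less beta-gal luminescence so fewer parasites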
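Assay system: NIH/3T3 host cells with β-galactosidase reporter T. cruzi; input: 5,000 host fibroblasts per well; compound: single 50 nL compound addition per well in DMSO; timing: ≥90 h infection period, 3 h prior cell attachment; measured by: GalScreen β-gal luminescence, detergent lysis, 60 min; evaluation: percent inhibition of parasite-derived β-gal signal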
Mdm2-MdmX inh: inhibitors of human Mdm2-MdmX association, primary screen, cell-based, luminescence, split luciferase, SaOS-2, uHTS; Protein Mdm4 (Homo sapiens) + E3 ubiquitin-protein ligase Mdm2 (Homo sapiens), …; SaOS-2 split-luciferase Mdm2/MdmX complementation; inhibition, % at 8 µM; 3% of 330,000 active; AID 485346, 2010;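 active means inhibition of at least 50% at 8 µM in the primary screen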
Target sequence (O15151 whole entry, looked up): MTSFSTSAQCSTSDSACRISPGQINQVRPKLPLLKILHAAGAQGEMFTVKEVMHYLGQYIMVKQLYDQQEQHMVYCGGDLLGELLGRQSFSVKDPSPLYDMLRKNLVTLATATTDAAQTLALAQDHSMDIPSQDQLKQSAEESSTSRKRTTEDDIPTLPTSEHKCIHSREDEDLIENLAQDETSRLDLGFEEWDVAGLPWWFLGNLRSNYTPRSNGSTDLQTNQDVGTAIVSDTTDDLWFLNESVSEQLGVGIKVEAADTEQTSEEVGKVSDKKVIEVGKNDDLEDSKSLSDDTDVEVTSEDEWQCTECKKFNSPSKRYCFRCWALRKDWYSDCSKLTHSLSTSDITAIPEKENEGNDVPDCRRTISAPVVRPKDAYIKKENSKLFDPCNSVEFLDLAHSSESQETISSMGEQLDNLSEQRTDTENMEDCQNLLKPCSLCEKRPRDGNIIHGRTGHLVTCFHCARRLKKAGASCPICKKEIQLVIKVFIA
Target sequence (Q00987 whole entry, looked up): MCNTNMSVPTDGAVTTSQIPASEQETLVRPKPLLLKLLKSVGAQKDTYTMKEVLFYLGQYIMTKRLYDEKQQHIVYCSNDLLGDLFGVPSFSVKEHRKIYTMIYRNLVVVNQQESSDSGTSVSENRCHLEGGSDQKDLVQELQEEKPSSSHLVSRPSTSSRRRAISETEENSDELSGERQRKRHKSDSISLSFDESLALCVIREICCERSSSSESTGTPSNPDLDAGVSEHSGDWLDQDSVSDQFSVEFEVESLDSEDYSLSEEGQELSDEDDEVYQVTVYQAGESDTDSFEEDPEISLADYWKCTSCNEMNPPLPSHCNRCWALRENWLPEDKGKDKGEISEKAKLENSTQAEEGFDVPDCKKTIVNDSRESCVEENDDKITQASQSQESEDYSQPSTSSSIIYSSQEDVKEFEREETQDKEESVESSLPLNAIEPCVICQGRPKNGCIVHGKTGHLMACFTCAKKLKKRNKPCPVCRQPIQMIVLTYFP
NALP3 yeast inh: NALP3 inflammasome inhibitors in reconstituted yeast, primary screen, luminescence, uHTS; 0.39% of 330,000 active; inhibition, % at 10 µM; Yeast reconstituted NLRP3/ASC/caspase-1, beta-gal luminescence, 24 h; AID 2825, 2010;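 active means inhibition of 50% or more; inactive means inhibition below 50%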;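 further: plate controls were induced DMSO wells for no effect and uninduced yeast grown without galactose for full effect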
Beta apoptosis: inhibitors of cytokine-induced beta cell apoptosis, primary screen, luminescence; INS-1E cytokine-induced death, ATP luminescence, 48 h; percent of positive-control rescue, neutral wells zero; protection from apoptosis, % (no concentration beside the values); 0.8% of 300,000 active; AID 435005, 2010;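 active means Every replicate reaches about 75%, or at least half do and their mean reaches it too, limit read from the data; inconclusive means At least half of replicates reach the limit but their mean does not; inactive means Under half of replicates reach the limit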;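 further: 0% = cytokine-treated negative control wells and 100% = positive control rescue; higher means more ATP so stronger rescue from cytokine killing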
Mdm2 MdmX conf: Mdm2-MdmX complex disruptors, retested hits, confirmation, luminescence, single concentration; shares compounds with Mdm2-MdmX inh; Mdm2-MdmX binding, luminescent assay; inhibition, % at 8 µM; 55% of 10,000 active; AID 489028, 2010; in the data active means inhibition above about 40%
FLuc counter: full-length luciferase signal inhibition, confirmation, counter-screen for Mdm2/MdmX interaction inhibitor project, cell-based, single concentration, SaOS-2; shares compounds with Mdm2-MdmX inh; SaOS-2 full-length luciferase counterscreen, luminescence; inhibition, % at 8 µM; 77% of 6,200 active; AID 504607, 2011;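 active means mean inhibition at 8 µM reaching about 37%, which flags the compound as non-specific, limit read from the data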;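 further: p53-null SaOS-2 cells with luciferase driven by a doxycycline-inducible promoter; compound on cells about two nights before reading with doxycycline added after day one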
The depositor's hits bear a star; ? = inconclusive; . = no result shown. Compounds with a hit are over-represented: about 5.3% of the library has one in this group of screens.

SMILES	Calb FLC	CSC inhib	T cruzi repl	Mdm2-MdmX inh	NALP3 yeast inh	Beta apoptosis	Mdm2 MdmX conf	others
Cc1cccc(C(=O)NNC2=C(C(=O)C(F)(F)F)CCC2)c1O	105*	110*	1	62*	7	49	6
CC(=O)c1cccc(NC(=O)CC2Oc3ccc(C)cc3NC2=O)c1 (centres undefined)	0	-6	-3	-11	0	-2	.
O=C(CCCN1C(=O)/C(=C/c2cccs2)SC1=S)NNC(=O)c1ccc(F)cc1	5	15	-2	3	20	-10	.
C=C(C)COc1ccc(-c2n[nH]c(C)c2-c2ccc(OC)c(OC)c2)c(O)c1	1	81*	20	71*	-14	21	54*	FLuc counter=63*
O=C(CCc1nc2ccccc2c(=O)[nH]1)NCc1ccccn1	11	-3	4	-10	6	3	.
O=C(/C(=N\Nc1ccc(Br)cc1)Sc1nnnn1-c1ccccc1)c1ccccc1	-13	26	-11	-1	-5	10	.
COc1cccc(NC(=S)N2CCN(C(c3ccccc3)c3ccccc3)CC2)c1	?	21	9	79*	7	-20	42*	FLuc counter=68*
CC(=O)Nc1nc(C)c(-c2csc(Nc3cccc([N+](=O)[O-])c3)n2)s1	-5	1	55*	90*	2	13	71*	FLuc counter=36
CSc1ccc(C2C(C#N)=C(N)Oc3cc4c(cc32)OCO4)cc1 (centres undefined)	-12	50	-15	69*	-2	6	60*	FLuc counter=60*
CCC(=O)NC(/C=C/c1ccccc1)c1cc([N+](=O)[O-])c2cccnc2c1O (centres undefined)	3	151*	-3	64*	16	77*	19
COc1ccc(CCNC(=O)COC(=O)c2ccc(Br)o2)cc1	-13	0	-4	9	11	0	.
c1cncc(-c2nnc3n2N=C(c2cccs2)CS3)c1	?	7	8	10	17	-1	.
NC(=O)CC(NC(=O)c1ccc(Br)cc1)c1ccc(N2CCC(Br)CC2)c([N+](=O)[O-])c1 (centres undefined)	-7	23	-12	13	14	-96	.
COc1cccc(N/C(N)=N/c2nc(CSc3ccccn3)cc(=O)[nH]2)c1	-6	6	-7	52*	21	2	49*	FLuc counter=79*
CCCN(CCC)CCCNC(=S)Nc1ccc2nc(N3CCCC3)cc(C)c2c1	24	1	59*	78*	17	12	45*	FLuc counter=63*
CCOc1ccc(S(=O)(=O)Nc2ncn[nH]2)cc1	-11	.	-11	12	8	-8	.
COc1ccc2nc(C)cc(Nc3ccccc3O)c2c1	-20	11	14	13	19	22	.
COC(=O)N1CCc2c(sc(NC(=O)C3=COCCO3)c2C#N)C1	28	-12	-12	56*	16	.	75*	FLuc counter=66*
COc1cc(C(CCN2CCCC2)c2c(OC)cc(OC)c3ccc(=O)oc23)cc(OC)c1OC (centres undefined)	0	5	11	-7	17	4	.
Cc1ccc([N+](=O)[O-])cc1NC(=O)c1ccc2c(c1)OCO2	?	-8	-17	-10	17	-2	.
CC(=O)Nc1ccc(C(=O)NC2CCSc3ccccc32)cc1 (centres undefined)	2	3	-7	-10	1	-1	.
O=C1c2cccc(O)c2C(=O)c2c(O)cc(CO)cc21	24	-12	-11	-2	24	-1	.
CCOC(=O)c1[nH]c(C)c(C(=O)Nc2ccccc2C)c1C	0	.	-71	56*	-1	18	62*	FLuc counter=49*
CN(C)S(=O)(=O)c1ccc(-c2csc(N/N=C/c3ccco3)n2)cc1	5	20	6	72*	16	20	36
Cc1ccc2c(SCC(=O)NCc3ccco3)nc(-c3ccc(F)cc3)nc2c1	-30	1	-5	82*	7	7	-6
SMILES	Calb FLC	CSC inhib	T cruzi repl	Mdm2-MdmX inh	NALP3 yeast inh	Beta apoptosis	Mdm2 MdmX conf	others
CCOC(=O)C(C)Oc1cccc2c(=O)n(CC(=O)NCc3ccc(F)cc3)ccc12 (centres undefined)	6	45	22	69*	0	19	61*	FLuc counter=88*
O=C(Nc1nccs1)c1sc2ccccc2c1Cl	-33	40	6	-98	27	20	.
CN(C)CCNc1ncnc2c1sc1nc(N3CCOCC3)c3c(c12)CC(C)(C)SC3	1	-9	54	70*	15	11	45*	FLuc counter=75*
COc1ccccc1CN1CCC(CNS(=O)(=O)c2cc(-c3onc(C)c3C)ccc2OC)CC1	-3	17	35	51*	6	0	33
COc1cc(-c2cc(-c3ccc(F)cc3)nc(N)c2C#N)ccc1O	22	.	-4	71*	22	-1	52*	FLuc counter=56*
CCc1c(C(C)=O)oc2ccc3c(C)cc(=O)oc3c12	-2	-9	-9	10	16	5	.
C/C(=N\NC(=O)c1ccccc1O)c1cccc(NC(=O)c2ccccc2)c1	2	-3	-7	25	2	9	.
O=C(COC(=O)c1cccc([N+](=O)[O-])c1)NCc1ccc2c(c1)OCO2	2	-2	-8	6	6	-13	.
O=C(NC(=S)NCc1ccccc1)C1CC1	-2	-11	-11	19	32	5	.
CCOC(=O)N1CCN(CC(=O)Nc2nnc(C(F)(F)F)s2)CC1	0	-3	4	-4	10	-12	.
CCOC(=O)/C=c1\s/c(=C\c2ccc3cc(OC)ccc3c2)c(=O)n1CC(=O)NCC1CCCO1 (centres undefined)	-2	21	-8	74*	29	0	-4
COc1ccc(NC(=O)c2sc3nc(C)nc(N4CCN(c5ccccn5)CC4)c3c2C)cc1Cl	-10	9	19	51*	9	6	2
Cc1ccc(N=Nc2c(=O)[nH]n3c(C)cc(C)nc23)cc1	3	13	-4	-9	33	-4	.
